The target in experiment [1] is T1, Mu-type opioid receptor (Cavia porcellus, UniProt P97266). In words: Displacement of [3H]DAMGO from mu opioid receptor of guinea pig brain membrane.
For experiment [2], the target named is T1, Mu-type opioid receptor. Nature of the experiment: Inhibitory concentration of compound against mu opioid receptor in guinea pig ileum assay. It is filed as tissue-based. In short, it runs like this: (§1)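 Electrically stimulated tissue in Krebs bicarbonate, 37 °C, 95% O2/5% CO2, 0.1 Hz, supramaximal voltage. MVD used male ICR mouse vas deferens, Mg-free buffer, 0.5 g tension, 2.0 ms pulses. GPI used male Hartley guinea pig ileum myenteric plexus strips, 1 g tension, 0.4 ms pulses. Cumulative agonist doses, 3 min each. IC50 from Hill fit to mean inhibition data, 2–4 tissues.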

The target of experiment [3] is Delta-type opioid receptor (Mus musculus, UniProt P32300). In words: Inhibitory concentration against delta opioid receptor in mouse vas deferens assay. In kind it is tissue-based. In short, it runs like this: as §1
Delta-type opioid receptor, sequence (P32300 whole entry): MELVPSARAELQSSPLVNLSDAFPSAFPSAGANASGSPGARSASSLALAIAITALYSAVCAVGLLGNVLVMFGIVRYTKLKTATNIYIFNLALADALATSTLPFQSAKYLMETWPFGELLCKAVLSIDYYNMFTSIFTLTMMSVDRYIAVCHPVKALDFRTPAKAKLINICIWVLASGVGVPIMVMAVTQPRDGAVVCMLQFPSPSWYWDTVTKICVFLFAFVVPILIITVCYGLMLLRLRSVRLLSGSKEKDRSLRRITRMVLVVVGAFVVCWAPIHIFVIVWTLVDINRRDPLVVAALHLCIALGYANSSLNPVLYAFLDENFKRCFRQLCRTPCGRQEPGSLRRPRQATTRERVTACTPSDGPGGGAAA
Experiment [4] has as its target Opioid receptors; mu & delta (UniProt P41143+P35372). Nature of the experiment: Ratio of IC50 against mu opioid to IC50 against delta opioid receptor. In short, it runs like this:
as §1

Data on eleven molecules can be found in ChEMBL document CHEMBL1127294, “Development of a model for the delta opioid receptor pharmacophore. 1. Conformationally restricted Tyr1 replacements in the cyclic delta receptor selective tetrapeptide Tyr-c[D-Cys-Phe-D-Pen]OH (JOM-13)” (J Med Chem, 1994).

SMILES strings stand for the structures. Peptide text beside a SMILES is read from it.

T1 sequence (P97266 whole entry): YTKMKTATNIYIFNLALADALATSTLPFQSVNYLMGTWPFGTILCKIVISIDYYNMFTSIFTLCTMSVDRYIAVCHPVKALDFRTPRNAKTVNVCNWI
Opioid receptors; mu & delta, sequence (P35372 whole entry, looked up): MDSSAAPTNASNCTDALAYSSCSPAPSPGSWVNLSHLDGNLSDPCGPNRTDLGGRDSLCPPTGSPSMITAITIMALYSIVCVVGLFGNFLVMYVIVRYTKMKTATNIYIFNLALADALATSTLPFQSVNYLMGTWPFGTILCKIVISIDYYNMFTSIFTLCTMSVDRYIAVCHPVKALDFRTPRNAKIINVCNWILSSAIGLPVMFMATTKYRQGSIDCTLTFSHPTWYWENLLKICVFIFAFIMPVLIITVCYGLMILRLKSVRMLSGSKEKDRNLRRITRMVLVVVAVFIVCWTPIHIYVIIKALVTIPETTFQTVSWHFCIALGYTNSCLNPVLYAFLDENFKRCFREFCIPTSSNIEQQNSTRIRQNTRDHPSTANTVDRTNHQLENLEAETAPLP
Opioid receptors; mu & delta, sequence (P41143 whole entry, looked up): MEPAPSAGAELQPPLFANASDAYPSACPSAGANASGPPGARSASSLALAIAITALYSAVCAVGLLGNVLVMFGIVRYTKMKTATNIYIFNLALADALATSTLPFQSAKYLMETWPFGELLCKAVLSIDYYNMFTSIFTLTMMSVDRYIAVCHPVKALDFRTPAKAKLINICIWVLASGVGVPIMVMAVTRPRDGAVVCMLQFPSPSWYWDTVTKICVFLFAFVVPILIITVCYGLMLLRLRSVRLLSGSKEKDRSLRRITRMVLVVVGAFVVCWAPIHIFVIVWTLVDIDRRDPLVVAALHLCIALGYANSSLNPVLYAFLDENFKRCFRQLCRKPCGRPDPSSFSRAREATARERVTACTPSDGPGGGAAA

Molecule `CC1(C)SSC[C@H](NC(=O)[C@H]2NCC[C@H]2c2ccc(O)cc2)C(=O)N[C@@H](Cc2ccccc2)C(=O)N[C@@H]1C(=O)O` showed a Ki on Mu-type opioid receptor [1] of 0.72 µM. Moreover, the IC50 worked out at 12 µM on Mu-type opioid receptor [2] and 0.075 µM in experiment [3]. In addition, the Ratio in experiment [4] amounted to 160.
On Mu-type opioid receptor [1], `CC1(C)SSC[C@H](NC(=O)C2(N)CCc3cc(O)ccc3C2)C(=O)N[C@@H](Cc2ccccc2)C(=O)N[C@@H]1C(=O)O` (single isomer, unassigned) returned an inhibition constant (Ki) of 0.31 µM. The IC50 worked out at 4.3 µM against Mu-type opioid receptor [2] and 0.34 µM in experiment [3]. The Ratio in experiment [4] is 13.
`CC1(C)SSC[C@H](NC(=O)C2NCC[C@@H]2c2ccc(O)cc2)C(=O)N[C@@H](Cc2ccccc2)C(=O)N[C@@H]1C(=O)O` (single isomer, unassigned): affinity at Mu-type opioid receptor [1] was put at a Ki of 10 µM.
On to `CC1(C)SSC[C@H](NC(=O)C2(N)Cc3ccc(O)cc3C2)C(=O)N[C@@H](Cc2ccccc2)C(=O)N[C@@H]1C(=O)O` (single isomer, unassigned), for which the Ki at Mu-type opioid receptor [1] is more than 10 µM.
For `CC1(C)SSC[C@H](NC(=O)[C@@]2(N)Cc3ccc(O)cc3C2)C(=O)N[C@@H](Cc2ccccc2)C(=O)N[C@@H]1C(=O)O`, at Mu-type opioid receptor [1], affinity was put at a Ki of 0.84 µM. Besides, the IC50 at Mu-type opioid receptor [2] is more than 10 µM; in experiment [3], 0.34 µM. In addition, the Ratio in experiment [4] is more than 29.
With `CC1(C)SSC[C@H](NC(=O)[C@@H](N)Cc2ccc(O)cc2)C(=O)N[C@@H](Cc2ccccc2)C(=O)N[C@@H]1C(=O)O`, in experiment [3], the midpoint of inhibition, the IC50, lay at 0.0042 µM.
Molecule `CC1(C)SSC[C@H](NC(=O)[C@@](C)(N)Cc2ccc(O)cc2)C(=O)N[C@@H](Cc2ccccc2)C(=O)N[C@@H]1C(=O)O` (HELM PEPTIDE1{[C[C@](N)(Cc1ccc(O)cc1)C(=O)[*:2]].C.F.[Pen]}$PEPTIDE1,PEPTIDE1,2:R3-4:R3$$$V2.0) returned a Ki at Mu-type opioid receptor [1] of more than 10 µM.
`CC1(C)SSC[C@H](NC(=O)[C@]2(N)CCc3cc(O)ccc3C2)C(=O)N[C@@H](Cc2ccccc2)C(=O)N[C@@H]1C(=O)O` showed an inhibition constant Ki at Mu-type opioid receptor [1] of 0.23 µM. The half-inhibitory concentration (IC50) against Mu-type opioid receptor [2] came to 1.8 µM; in experiment [3], 0.11 µM. For the same molecule, the Ratio in experiment [4] is 16.
`CC1(C)SSC[C@H](NC(=O)[C@H]2NCC[C@@H]2c2ccc(O)cc2)C(=O)N[C@@H](Cc2ccccc2)C(=O)N[C@@H]1C(=O)O`: the affinity on Mu-type opioid receptor [1], expressed as Ki, was 0.11 µM. Further, the IC50 was 0.77 µM against Mu-type opioid receptor [2] and 0.0016 µM in experiment [3]. In addition, the Ratio in experiment [4] came to 480.
Consider `CC1(C)SSC[C@H](NC(=O)C2NCC[C@H]2c2ccc(O)cc2)C(=O)N[C@@H](Cc2ccccc2)C(=O)N[C@@H]1C(=O)O` (single isomer, unassigned), for which the Ki at Mu-type opioid receptor [1] turned out to be 4.44 µM.
As for `CC1(C)SSC[C@H](NC(=O)[C@@H]2Cc3ccc(O)cc3CN2)C(=O)N[C@@H](Cc2ccccc2)C(=O)N[C@@H]1C(=O)O` (HELM PEPTIDE1{[O=C([C@@H]1Cc2ccc(O)cc2CN1)[*:2]].C.F.[Pen]}$PEPTIDE1,PEPTIDE1,2:R3-4:R3$$$V2.0), the Ki on Mu-type opioid receptor [1] is more than 10 µM.
